AI-2 QS mod – modulates the Vibrio harveyi AI-2 quorum sensing system; Vibrio harveyi JMH597 AI-2 luminescence/OD600 ratio, 9 h; stronger effect = lower value; strain lacks LuxN and CqsS sensors; 0 = neutral-control median; activity change, % at 7.5 µM; 0.4% of 300,000 active; AID 2094; in the data active means activity change below about -75%, passing the limit was not always enough;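 further: luminescence divided by OD600 gain over 9 h not by final OD600 alone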
AHR act – activators of human aryl hydrocarbon receptor. 2.5% of 320,000 active. activation, % at 5 µM. P35869. AHR-responsive luciferase reporter cells, luminescence. AID 2796; in the data active means activation above about 47%
HTR2A ag – mouse HTR2A agonism via beta-arrestin recruitment; activation, % at 7.6 µM; 0.66% of 360,000 active; CHO-K1 mHTR2A beta-arrestin complementation, luminescence; percent of 30 µM serotonin response; P35363;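 active means activation above a run cutoff, the mean activation of all tested compounds plus 3 SD, cut at about 14% in these data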
Target sequence (P35363 whole entry, looked up): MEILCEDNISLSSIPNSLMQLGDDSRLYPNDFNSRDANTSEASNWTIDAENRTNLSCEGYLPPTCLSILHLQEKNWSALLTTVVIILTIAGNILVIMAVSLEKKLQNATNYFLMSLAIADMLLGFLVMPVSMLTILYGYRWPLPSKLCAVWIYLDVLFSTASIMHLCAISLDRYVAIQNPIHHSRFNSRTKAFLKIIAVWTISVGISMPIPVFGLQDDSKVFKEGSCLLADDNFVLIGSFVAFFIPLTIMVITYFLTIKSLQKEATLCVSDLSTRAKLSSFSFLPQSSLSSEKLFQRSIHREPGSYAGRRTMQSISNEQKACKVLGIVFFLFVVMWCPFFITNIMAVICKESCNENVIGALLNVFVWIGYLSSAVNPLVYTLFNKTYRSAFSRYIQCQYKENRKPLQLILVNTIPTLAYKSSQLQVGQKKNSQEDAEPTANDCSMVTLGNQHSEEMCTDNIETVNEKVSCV
MsrA inh – inhibits bovine methionine sulfoxide reductase A | 0.75% of 360,000 active | inhibition, % at 15.5 µM | purified bovine MsrA, absorbance read-out
MsrA act – activators of bovine methionine sulfoxide reductase A; purified bovine MsrA, absorbance read-out; activation, % at 10.6 µM; 0.3% of 360,000 active; in the data active means activation above about 7.5%
Tb MetRS inh – blocks T. brucei methionyl-tRNA synthetase activity; purified T. brucei MetRS, ATP depletion, Kinase-Glo luminescence; inhibition, % at 11.9 µM; 0.4% of 360,000 active;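 active means inhibition above a per-plate cutoff of the control wells' mean inhibition plus 3 SD, cut at about 5.5% in these data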
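Measured by: Kinase-Glo luciferase luminescence reporting remaining unconsumed ATP. Material: purified T. brucei MetRS enzyme. Doses: 11.9 µM compound single dose, 0.9% DMSO. Medium: HEPES buffer containing pyrophosphatase, BSA, spermine, DTT. Times: 15 min preincubation, 2 h reaction, all 25 °C. Reagent: methionine, ATP and bulk E. coli tRNA.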
MsrA inh confirm – confirmation of bovine MsrA inhibitors; shares compounds with MsrA inh; inhibition, % at 15.5 µM; AID 651822; purified bovine MsrA, absorbance read-out; 41% of 2,300 active;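 further: coupled to thioredoxin reductase with NADPH and selenocystamine and DMSO as substrate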
Numbers stand for hits. Only some compounds are listed: those with a hit (about 4.4% of all), similar ones and a draw of the others. Unless noted, no stated cut-off is given here; in the data, active means inhibition above about 4.5%; inactive means the rest.

CCC(C)Sc1ccc([C@H]2N[C@@](Cc3ccccc3)(C(=O)OC)[C@H]3C(=O)N(CC)C(=O)[C@@H]23)cc1OC (some centres undefined) was read as AI-2 QS mod inactive, AHR act inactive, HTR2A ag inactive, MsrA inh inactive, MsrA act inactive and Tb MetRS inh inactive.
Screening Cc1ccc([C@@H]2C[C@H]3[C@@H](CN2S(=O)(=O)c2ccc(C)cc2)C(=O)C[C@@H](c2ccccc2F)N3S(=O)(=O)c2ccc(C)cc2)cc1 returned HTR2A ag inactive, MsrA inh inactive, MsrA act inactive and Tb MetRS inh inactive.
Screening Cc1cc[n+](-c2[nH]c(=O)sc2/C=N/N=C(\[O-])c2ccccc2)cc1C returned AI-2 QS mod inactive, HTR2A ag inactive, MsrA inh 4.7, MsrA act inactive, Tb MetRS inh inactive and MsrA inh confirm inactive.
Screening Cc1ccc(N2CC(C(=O)NCCS(=O)(=O)N3CCN(c4ccccc4)CC3)CC2=O)cc1C (centres undefined) returned AI-2 QS mod inactive, AHR act inactive, HTR2A ag inactive, MsrA inh inactive, MsrA act inactive and Tb MetRS inh inactive.
Screening Cn1c(=O)c2c(nc(N/N=C/c3ccco3)n2C)n(C)c1=O returned AI-2 QS mod inactive, AHR act inactive, HTR2A ag inactive, MsrA inh 6.2, MsrA act inactive, Tb MetRS inh inactive and MsrA inh confirm 6.8.
Cc1ccnc(NS(=O)(=O)c2ccc(NC(=O)/C=C/c3cccs3)cc2)n1 was read as AI-2 QS mod inactive, AHR act inactive, HTR2A ag inactive, MsrA inh 5.9, MsrA act inactive, Tb MetRS inh inactive and MsrA inh confirm inactive.
For COc1cc(/C=N/NC(=O)c2nc3ccccn3c2C)cc(OC)c1O the results were AI-2 QS mod inactive, AHR act inactive, HTR2A ag inactive, MsrA inh 6.3, MsrA act inactive, Tb MetRS inh inactive and MsrA inh confirm 5.1.
CCCCSc1nc2sc3c(c2c(=O)n1-c1ccccc1)CCN(C)C3 was read as AI-2 QS mod inactive, AHR act inactive, HTR2A ag inactive, MsrA inh 5.4, MsrA act inactive, Tb MetRS inh inactive and MsrA inh confirm inactive.
`COC(=O)/C=C1/S/C(=N/NC(=O)c2ccccc2C)NC1=O` gave AI-2 QS mod inactive, AHR act inactive, HTR2A ag inactive, MsrA inh 6.7, MsrA act inactive, Tb MetRS inh inactive and MsrA inh confirm inactive.
For COc1ccc(/C=C/C(=O)Nc2ccc(C(N)=O)cc2)cc1OC the results were AI-2 QS mod inactive, AHR act inactive, HTR2A ag inactive, MsrA inh 5.0, MsrA act inactive, Tb MetRS inh inactive and MsrA inh confirm 5.0.
N#Cc1c(N2CCCC2)ccc(Br)c1Cl was read as AI-2 QS mod inactive, AHR act inactive, HTR2A ag inactive, MsrA inh 6.0, MsrA act inactive, Tb MetRS inh inactive and MsrA inh confirm 9.0.
For COC(=O)c1cc2c(c3c4cc(F)ccc4n(S(=O)(=O)c4ccc(C)cc4)c13)C(=O)N(Cc1ccccc1OC)C2 the results were MsrA inh inactive.
Screening COc1ccc(CN2CCC3CC2c2cc(Cl)ccc23)cc1 (centres undefined) returned HTR2A ag inactive, MsrA inh inactive, MsrA act inactive and Tb MetRS inh inactive.
Screening O=C(O)CCC(=O)Nc1cccc(-c2csc(-c3ccccc3)n2)c1 returned AI-2 QS mod inactive, AHR act inactive, HTR2A ag inactive, MsrA inh inactive, MsrA act inactive and Tb MetRS inh inactive.
O=C(O)CSc1cc(NS(=O)(=O)c2cccc([N+](=O)[O-])c2)c2ccccc2c1O was read as AI-2 QS mod inactive, HTR2A ag inactive, MsrA inh 20.3, MsrA act inactive, Tb MetRS inh inactive and MsrA inh confirm inactive.
For CCOc1ccc(C(CC(=O)O)NC(=O)C(c2ccccc2)c2ccccc2)cc1OC (centres undefined) the results were AHR act inactive, HTR2A ag inactive, MsrA inh inactive, MsrA act inactive and Tb MetRS inh inactive.
For CC(C)C[C@H]1COc2c(Cl)cccc2S(=O)(=O)N1Cc1cccc(Cl)c1 the results were MsrA inh inactive.
For N#C/C(=C(/O)CSc1ccccc1C(=O)O)c1nc2ccccc2s1 the results were AI-2 QS mod inactive, AHR act inactive, HTR2A ag inactive, MsrA inh 7.1, MsrA act inactive, Tb MetRS inh inactive and MsrA inh confirm 7.1.
`CCOc1ccc(NC(=O)CN(C)C(=O)CC2OC(=O)c3ccccc32)cc1OCC` (centres undefined) gave AI-2 QS mod inactive, AHR act inactive, HTR2A ag inactive, MsrA inh inactive, MsrA act inactive and Tb MetRS inh inactive.
O=C(NCc1ccccc1)[C@@H]1CCCN1C(=O)[C@H]1CCCN1C(=O)c1ccc(Cl)c(Cl)c1 was read as MsrA inh inactive.
`O=C1c2ccccc2C(=O)N1c1nccs1` gave HTR2A ag inactive, MsrA inh inactive, MsrA act inactive and Tb MetRS inh inactive.
O=c1/c(=C/c2ccco2)sc2n1CN(c1ccccc1)CN=2 was read as AI-2 QS mod inactive, AHR act inactive, HTR2A ag inactive, MsrA inh 5.0, MsrA act inactive, Tb MetRS inh inactive and MsrA inh confirm 6.1.
Screening CC(C)(C)NC(=O)NC(=O)C[n+]1ccc(Cc2ccc([N+](=O)[O-])cc2)cc1 returned AI-2 QS mod inactive, AHR act inactive, HTR2A ag inactive, MsrA inh 11.5, MsrA act inactive, Tb MetRS inh inactive and MsrA inh confirm inactive.
`CCCCn1nnnc1SCC(=O)c1cc(Cl)ccc1OC` gave AI-2 QS mod inactive, AHR act inactive, HTR2A ag inactive, MsrA inh inactive, MsrA act inactive and Tb MetRS inh inactive.
For COc1cc(NC(=O)Cn2ncc3c2-c2ccccc2OC3)cc(OC)c1OC the results were AI-2 QS mod inactive, AHR act inactive, HTR2A ag inactive, MsrA inh inactive, MsrA act inactive and Tb MetRS inh inactive.
For CN(CC(=O)Nc1ccc(F)cc1)C(=O)COC(=O)c1ccc(-c2ccccc2)cc1 the results were AI-2 QS mod inactive, AHR act inactive, HTR2A ag inactive, MsrA inh inactive, MsrA act inactive and Tb MetRS inh inactive.
Screening CCCc1n[nH]c2c1/C(=N\OCC)CC(C)(C)C2 returned AI-2 QS mod inactive, AHR act inactive, HTR2A ag inactive, MsrA inh 4.8, MsrA act inactive, Tb MetRS inh inactive and MsrA inh confirm inactive.
Screening NS(=O)(=O)c1ccc(CNC(=O)c2ccc(C(=O)c3ccccc3)cc2)cc1 returned AHR act inactive, HTR2A ag inactive, MsrA inh inactive, MsrA act inactive and Tb MetRS inh inactive.
For Cn1c(=O)c2c(nc(N/N=C/c3cccs3)n2C)n(C)c1=O the results were AI-2 QS mod inactive, AHR act inactive, HTR2A ag inactive, MsrA inh 4.9, MsrA act inactive, Tb MetRS inh inactive and MsrA inh confirm 5.7.
